Screens deposited in PubChem BioAssay by The Scripps Research Institute Molecular Screening Center.
Shown are actives, neighbours in structure and some others; about 1.9% of the full set was active somewhere.
NPY-Y2 antag: NPY-Y2 receptor antagonists, primary screen, cell-based; Neuropeptide Y receptor type 2 (Homo sapiens), P49146; NPY-Y2 expressing cells, antagonist mode; inhibition, % at 2.7 µM; 0.99% of 140,000 active; in the data active means inhibition above about 17%;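 further: 0% = vehicle with agonist challenge and 100% = reference antagonist with challenge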
NPY-Y1 PAM-ag: NPY-Y1 receptor potentiators or agonists, primary screen, cell-based; Neuropeptide Y receptor type 1 (Homo sapiens), P25929; NPY-Y1 expressing cells, potentiator/agonist activation; activation, % at 3.6 µM; 0.37% of 220,000 active; AID 1304, 2008; in the data active means activation above about 33%, passing the limit was not always enough;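 further: cells stimulated with NPY at EC10 then isoproterenol at EC100; 0% = low agonist plus stimulus and 100% = saturating agonist plus stimulus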
Target sequence (P25929 whole entry, looked up): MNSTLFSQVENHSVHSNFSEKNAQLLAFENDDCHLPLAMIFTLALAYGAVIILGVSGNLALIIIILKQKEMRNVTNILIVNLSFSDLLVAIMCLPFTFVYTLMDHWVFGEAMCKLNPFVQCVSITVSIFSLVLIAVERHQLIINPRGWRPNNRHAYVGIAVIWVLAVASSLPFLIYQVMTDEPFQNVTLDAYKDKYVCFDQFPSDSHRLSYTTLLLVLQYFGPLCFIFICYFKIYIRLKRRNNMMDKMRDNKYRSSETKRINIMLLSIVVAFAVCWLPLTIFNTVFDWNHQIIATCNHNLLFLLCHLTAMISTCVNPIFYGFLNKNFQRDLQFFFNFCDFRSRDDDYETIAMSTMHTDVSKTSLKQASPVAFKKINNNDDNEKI
NPY2 pot ag: NPY-Y2 potentiators or agonists, primary screen, cell-based | activation, % at 3.6 µM | cells expressing NPY-Y2, potentiator/agonist read-out | 0.45% of 220,000 active | Neuropeptide Y receptor type 2 (Homo sapiens), P49146; in the data active means activation above about 27%;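 further: cells stimulated with NPY near EC25 plus isoproterenol at EC100; 0% = vehicle plus submaximal agonist and 100% = vehicle plus saturating agonist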
NPY-Y1 antag: NPY-Y1 receptor antagonists, primary screen, cell-based | Neuropeptide Y receptor type 1 (Homo sapiens), P25929 | HEK293-CNG Y1 cells, membrane potential fluorescence; NPY at EC95, then isoproterenol | inhibition, % at 3.6 µM | 1% of 200,000 active | AID 1040, 2008;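 active means inhibition above the campaign mean inhibition of all tested compounds plus 3 SD, cut at about 20% in these data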;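 further: 0% = DMSO wells given NPY plus isoproterenol and 100% = isoproterenol alone without NPY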
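Material: HEK293 cells co-expressing NPY Y1 receptor and cyclic-nucleotide gated channel. Timing: compound incubation 1 h at room temperature, readout 45 min post-stimulation. Signal: fluorescence, membrane potential probe.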
NPY-Y1 pot conf: NPY-Y1 potentiators or agonists, confirmation, cell-based; shares compounds with NPY-Y1 PAM-ag; cell-based NPY-Y1 potentiator/agonist assay; activation, % at 3.6 µM; 20% of 280 active; AID 1546, 2009; in the data active means activation above about 45%;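 further: cells challenged with NPY at its EC10 plus isoproterenol stimulus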
NPY-Y2 counter: NPY-Y2 potentiators or agonists, counter-screen for NPY-Y1 potentiator project, cell-based, fluorescence. shares compounds with NPY-Y1 PAM-ag. HEK293-CNG cells, membrane-potential fluorescence (FLIPR), 1536-well. activation, % at 3.6 µM. 20% of 280 active. AID 1649, 2009; in the data active means activation above about 33%
NPY-Y1 agonist: NPY-Y1 direct agonists without NPY, confirmation, counter-screen for NPY-Y1 potentiator project, cell-based, fluorescence; shares compounds with NPY-Y1 PAM-ag; HEK293 Y1-CNGC, membrane potential fluorescence, agonist mode; activation, % at 3.6 µM; 50% of 280 active; AID 1697, 2009;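 active means percent activation above the mean of DMSO-only control wells plus 3 SD of those wells, cut at about 18% in these data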;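 further: cells challenged with isoproterenol plus Ro 20-1724 with no NPY in test wells; Y1 agonism lowers isoproterenol-driven cAMP and reduces probe fluorescence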
NPY-Y2 ag: NPY-Y2 direct agonists without NPY, counter-screen for NPY-Y1 potentiator project, cell-based, fluorescence | shares compounds with NPY-Y1 PAM-ag | HEK293 Y2-CNGC, membrane potential fluorescence, agonist mode | activation, % at 3.6 µM | 67% of 280 active;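 active means activation above the solvent-only control wells' mean plus 3 SD, cut at about 11% in these data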;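 further: 0% = DMSO with isoproterenol and 100% = 40 nM NPY maximal response; agonism lowers cAMP so well fluorescence drops in active wells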
CNGC inh 2: CNGC cAMP sensor activity inhibitors, counter-screen for NPY-Y1 potentiator/agonist project, cell-based, HEK293-CNG parental, membrane potential fluorescence, Y1 set. shares compounds with NPY-Y1 PAM-ag. 42% of 280 active. inhibition, % at 3.6 µM. isoproterenol cAMP;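 active means inhibition above the mean of stimulated solvent-only control wells plus 3 SD, cut at about 22% in these data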;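 further: 0% = isoproterenol-stimulated DMSO wells and 100% = unstimulated DMSO wells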
An asterisk follows results filed as active; . = no result shown.

SMILES	NPY-Y2 antag	NPY-Y1 PAM-ag	NPY2 pot ag	NPY-Y1 antag	NPY-Y1 pot conf	NPY-Y2 counter	NPY-Y1 agonist	NPY-Y2 ag	CNGC inh 2
COc1ccc2c(c1)c(/C=N/Nc1nc3ccccc3[nH]1)c(C)n2C	.	42*	29	.	60*	47*	42*	50*	36*
CC(OC(=O)c1ccc(NS(=O)(=O)c2ccc3[nH]c(=O)[nH]c3c2)cc1)C(=O)Nc1ccc(Cl)cc1 (centres undefined)	.	67*	-23	3	-2	-3	-4	2	-3
COCCN=c1scc(-c2cccs2)n1/N=C/c1ccc(O)c(O)c1O	0	54*	32	-3	32	20	29*	9	20
COc1ccc(-n2c(C)cc(C(=O)CN3C(=O)c4ccccc4C3=O)c2C)cc1	4	8	10	7	.	.	.	.	.
CCOc1ccc(N2C(=O)C(CC(=O)Nc3ccc(F)cc3)N(Cc3ccccn3)C2=S)cc1 (centres undefined)	.	42*	11	-12	47*	32	35*	46*	41*
Cc1ccc(CSc2nnc(CNc3ccc(F)cc3)o2)cc1	.	-23	-8	10	.	.	.	.	.
CCS(=O)(=O)Nc1ccc(-c2nnc(SCC(=O)OC)o2)cc1	2	26	24	-9	.	.	.	.	.
O=c1[nH]c2ccccc2c(O)c1-c1cc2ccccc2oc1=O	.	-2	0	5	.	.	.	.	.
CCN1C(=O)/C(=C/C=C2\N(CC)c3cc(S(=O)(=O)N(C)C)ccc3N2c2ccccc2)SC1=S	.	50*	18	.	57*	52*	51*	63*	39*
Nc1cc(N)nc(SCC(=O)N2CCN(S(=O)(=O)c3ccccc3)CC2)n1	.	11	6	.	.	.	.	.	.
CC1CC(C)CN(CCCNC(=O)c2cc3c(=O)[nH]c4ccccc4c3n2C)C1 (centres undefined)	.	41*	21	-5	20	20	26*	19*	9
CCCC(=O)c1ccc(N2CCN(C(=O)c3ccccc3Br)CC2)c(F)c1	5	34*	8	-19	-27	0	-11	-2	-1
C/C(=N\NC(=O)Cn1nc(C)cc1C)c1ccc([N+](=O)[O-])cc1	.	-7	8	.	.	.	.	.	.
CC(C)N=C1NN=C(c2ccc(Cl)c(Cl)c2)CS1	.	49*	9	1	-1	-3	-4	2	4
COc1ccc(-c2nc(CN3CCCC(C(=O)NC4CCCC4)C3)c(C)o2)cc1 (centres undefined)	2	59*	-12	0	-5	-1	-3	8	-1
O=C(CSc1nnc(-c2cccnc2)n1Cc1ccco1)Nc1nc(-c2ccc(F)cc2)cs1	2	11	-7	-3	.	.	.	.	.
Brc1ccc(C=Nc2ccc(Nc3ccccc3)cc2)s1	2	40*	16	0	2	2	9	17*	8
O=[N+]([O-])c1cc(S(=O)(=O)Nc2cccc(Cl)c2)ccc1N/N=C/c1ccc(N2CCOCC2)cc1	.	66*	-6	.	53*	61*	44*	61*	47*
CCOC(=O)C(C)(C)N(Cc1cccc(C)c1)S(=O)(=O)c1ccc(Cl)c([N+](=O)[O-])c1	-3	66*	27	-9	34	29	39*	31*	46*
Cc1cc(C)c(/C([O-])=C(/C(=S)Nc2ccc(SC(F)F)cc2)[n+]2ccccc2)cc1C	.	40*	27	1	69*	47*	52*	52*	56*
O=C(NCC1OCCc2ccccc21)c1cc(COc2c(F)cccc2F)on1 (centres undefined)	.	-13	-14	6	.	.	.	.	.
COc1ccccc1Oc1ccc(-c2cnc3ccccc3n2)cc1[N+](=O)[O-]	.	47*	19	3	36	24	38*	21*	0
CC(C)Cn1c(N)c(C(=O)COC(=O)c2cnc(Cl)c(Cl)c2)c(=O)n(C)c1=O	.	42*	24	-3	38	42*	33*	24*	16
Cc1nn(Cc2cccc(C(=O)N3CCCC(C)C3)c2)c(C)c1[N+](=O)[O-] (centres undefined)	5	-27	3	-4	.	.	.	.	.
COc1ccc(S(=O)(=O)Nc2ccccc2C(=O)Nc2nc(-c3ccc(F)cc3)cs2)cc1OC	4	39*	32	-5	-16	9	-12	7	-5
SMILES	NPY-Y2 antag	NPY-Y1 PAM-ag	NPY2 pot ag	NPY-Y1 antag	NPY-Y1 pot conf	NPY-Y2 counter	NPY-Y1 agonist	NPY-Y2 ag	CNGC inh 2
O=C1C(Nc2ccccc2)=C(N2CCCCC2)C(=O)c2ccccc21	1	-20	2	3	.	.	.	.	.
O=c1[nH]c2ccccc2c2nc(-c3cccc(S(=O)(=O)N4CCCC4)c3)nn12	.	-1	0	.	.	.	.	.	.
O=C(Nc1ccccc1)Nc1cc(OCC(F)(F)F)cc(OCC(F)(F)F)c1	-2	46*	24	-4	36	30	11	25*	25*
N#CCSc1nc2ccccc2c(=O)n1CCC(=O)NC1CCCCC1	0	-13	-18	-5	.	.	.	.	.
O=C(CSc1nc2cc(C(F)(F)F)ccc2n1Cc1ccccc1)NC1CCS(=O)(=O)C1 (centres undefined)	2	48*	32	-10	91*	63*	78*	53*	72*
CN(C(=O)Cn1cccc1C1=NC(c2ccccc2)CO1)c1ccccc1 (centres undefined)	.	1	-11	0	.	.	.	.	.
COC(=O)C(CC(=O)c1cccc(OC)c1)c1ccc(F)cc1 (centres undefined)	.	16	-1	6	.	.	.	.	.
